# hERG rescue: compounds protecting human hERG from proarrhythmic drug block. Q12809. CHO-hERG, FluxOR thallium flux, dofetilide IC70 present. activation (rescue from dofetilide block), less the hit threshold, % at 10 µM. 310,000 tested, 0.51% active;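 active = activation above the mean of controls blocked by dofetilide plus 5 SD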;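 note: thallium influx through hERG after potassium depolarization seen as dye fluorescence rise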
# KCNQ1 act: potentiators or activators of human KCNQ1 potassium channel; CHO-K1 KCNQ1, thallium flux FluxOR fluorescence; hits give high values; B-score at 10 µM; 310,000 tested, 0.35% active;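 active = fluorescence ratio B-score, a plate-corrected score, at least three library SD, with initial intensity B-score within 5 SD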
#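 Assay system: stable KCNQ1 CHO-K1 line; medium: assay buffer, equal DMSO in all wells; timing: 90 min dye loading and 20 min compound exposure, both at room temperature; technique: kinetic FluxOR thallium fluorescence, 10-s 1-Hz baseline, 110-s post-stimulus read; read-out basis: B score of baseline-normalized fluorescence ratio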
# KCNK9 inh: human KCNK9 channel inhibition; B-score at 10 µM; Q9NPC2; HEK293 KCNK9, FluxOR thallium flux fluorescence; hits give low values; 310,000 tested, 1.2% active; AID 488922;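 active = ratio B-score over 3 SD below the library mean, with starting fluorescence within 5 SD of its mean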;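 note: negative B-score means less thallium flux so channel inhibition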
# KCNQ1 block: blocks the human KCNQ1 potassium channel; CHO-K1 KCNQ1, FluxOR thallium flux fluorescence; hits give high values; AID 2642; 310,000 tested, 1.3% active; B-score at 10 µM; P51787;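 active = compounds whose thallium flux B-score, printed positive for inhibition, exceeds three library SD while starting fluorescence stays within three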;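 note: channel opened by potassium depolarization with thallium stimulus after 20 min compound exposure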
# KCNK3 block: human KCNK3 channel inhibition, primary screen. CHO-KCNK3 thallium flux, FluxOR fluorescence; hits give low values. B-score at 10 µM. 340,000 tested, 0.84% active;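 active = B-score under library mean minus 4 SD, starting fluorescence ratio at most library mean plus 5 SD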;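 note: more negative B-score means stronger inhibition of thallium flux through KCNK3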
# KCC2 mod: KCC2 (human) Cl- transport modulation | Q9H2X9 | KCC2 cells, thallium flux FluoZin-2 fluorescence | B-score of Tl+ flux slope (higher = more flux/activation; lower = inhibition) at 10 µM | 190,000 tested, 2.2% active;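 active = thallium flux slope and its plate-corrected score both differing from the plate sample mean at a set confidence after two filtering rounds, in either direction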;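 note: slope of fluorescence scaled to starting intensity during 10 to 20 s after thallium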
# Target sequence (Q9H2X9 whole entry, looked up): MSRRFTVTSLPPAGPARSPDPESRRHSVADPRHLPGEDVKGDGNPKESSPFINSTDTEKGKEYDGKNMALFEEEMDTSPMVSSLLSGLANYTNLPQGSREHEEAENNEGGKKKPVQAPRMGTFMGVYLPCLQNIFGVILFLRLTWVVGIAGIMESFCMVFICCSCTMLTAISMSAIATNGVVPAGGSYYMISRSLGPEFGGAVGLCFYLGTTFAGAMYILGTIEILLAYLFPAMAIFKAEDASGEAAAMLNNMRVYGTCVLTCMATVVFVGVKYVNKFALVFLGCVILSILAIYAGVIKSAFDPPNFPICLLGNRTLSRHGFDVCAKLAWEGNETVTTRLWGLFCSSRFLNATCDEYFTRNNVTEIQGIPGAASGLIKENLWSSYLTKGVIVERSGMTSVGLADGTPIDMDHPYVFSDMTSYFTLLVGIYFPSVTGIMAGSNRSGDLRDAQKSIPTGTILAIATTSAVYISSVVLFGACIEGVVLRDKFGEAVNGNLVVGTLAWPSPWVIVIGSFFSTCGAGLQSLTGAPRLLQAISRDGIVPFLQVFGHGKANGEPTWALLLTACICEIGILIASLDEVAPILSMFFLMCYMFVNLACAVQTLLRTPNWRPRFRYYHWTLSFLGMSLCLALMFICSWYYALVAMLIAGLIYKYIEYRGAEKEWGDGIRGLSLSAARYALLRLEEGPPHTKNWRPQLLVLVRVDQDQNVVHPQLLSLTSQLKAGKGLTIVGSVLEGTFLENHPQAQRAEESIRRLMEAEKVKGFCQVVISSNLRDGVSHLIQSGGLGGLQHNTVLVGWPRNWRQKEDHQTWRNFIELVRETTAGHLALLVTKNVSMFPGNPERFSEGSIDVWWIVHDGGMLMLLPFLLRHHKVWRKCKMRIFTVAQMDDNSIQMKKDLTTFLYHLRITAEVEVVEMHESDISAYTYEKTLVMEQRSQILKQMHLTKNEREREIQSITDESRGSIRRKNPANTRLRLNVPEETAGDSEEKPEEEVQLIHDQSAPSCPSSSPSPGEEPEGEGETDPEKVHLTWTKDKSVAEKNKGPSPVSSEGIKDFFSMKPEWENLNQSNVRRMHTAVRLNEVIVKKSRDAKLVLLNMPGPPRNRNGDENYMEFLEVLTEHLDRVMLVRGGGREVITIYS
# KCNQ1 block val: reconfirmed blocker of the human KCNQ1 potassium channel; shares compounds with KCNQ1 block; KCNQ1 cell line, FluxOR thallium flux fluorescence; inhibition, % at 10 µM; 1,600 tested, 93% active;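 active = primary screen active, with duplicate mean exceeding buffer control mean plus 3 SD of buffer wells, cut at about 28% in these data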;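 note: 0% = buffer control ratio and 100% = XE991 inhibitor control ratio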
# CHO KCNQ1 ctr: activity in parental CHO cells lacking KCNQ1. parental CHO-K1, FluxOR thallium flux fluorescence ratio; hits give low values; zero means no signal rise above baseline. 1,600 tested, 21% active. fluorescence ratio (Tl flux) at 10 µM. AID 588366. shares compounds with KCNQ1 block;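 active = mean of duplicate thallium-flux fluorescence ratios in parental host cells more than 5 SD below the buffer control mean, cut at about 0.38 in these data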;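 note: ratio is peak minus minimum fluorescence divided by baseline fluorescence; actives read low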
# KCNQ1 APC inh: confirmation of human KCNQ1 potassium channel inhibitors by electrophysiology | calls only at 10 µM | shares compounds with KCNQ1 block | KCNQ1-CHO cells, automated patch clamp current | AID 624120 | 490 tested, 20% active;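 active = KCNQ1 current drop exceeding 3 SD of negative control wells, seen in both duplicate runs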;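 note: steady state current during a 2 s step from -80 to +40 mV; negative values mean current inhibition and positive values mean potentiation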
# KCNQ2 spec: KCNQ1 inhibitor that also blocks rat KCNQ2 channel | shares compounds with KCNQ1 block | KCNQ2 cells, FluxOR thallium flux fluorescence | inhibition, % at 10 µM | 1,600 tested, 71% active;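 active = mean percent inhibition of the KCNQ2 thallium signal more than 5 SD above the buffer-only control wells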;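 note: KCNQ2 expressed in CHO cells; 0% = buffer control wells and 100% = XE-991 inhibitor control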
# KCNQ1-KCNE1 inh: selectivity of KCNQ1 inhibitors: inhibition of human KCNQ1/KCNE1 channel; shares compounds with KCNQ1 block; KCNQ1/KCNE1 cells, FluxOR thallium flux fluorescence; inhibition, % at 10 µM; 1,600 tested, 77% active; AID 652147;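 active = mean percent inhibition of duplicate wells above the buffer-only control mean plus 3 SD of those controls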;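 note: 0% = buffer only wells and 100% = XE-991 inhibitor control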
# KCNK9 inh conf: human KCNK9 inhibitor confirmation; 4,900 tested, 43% active; AID 492992; HEK293 KCNK9 cells, FluxOR thallium flux fluorescence; shares compounds with KCNK9 inh; inhibition, % at 10 µM;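 active = thallium signal inhibited by more than 5 SD of the compound-free buffer control wells, on both duplicate plates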;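 note: 0% = assay buffer control wells without compound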
# Kir21 sel: mouse Kir2.1 off-target activity of KCNK9 modulators | 4,900 tested, 4% active | shares compounds with KCNK9 inh | inhibition, % at 10 µM | Kir2.1 cells, FluxOR thallium flux fluorescence;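 active = thallium signal drop more than 5 SD beyond the mean of the no-compound control wells, seen in both duplicate plates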;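 note: signal is fluorescence rise after thallium addition divided by baseline fluorescence; plate controls were assay buffer only for no effect and full block by chlorpromazine control for full effect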
# HEK293 Tl ctr: second check of KCNK9 modulator effects in non-induced HEK293 cells. 4,900 tested, 40% active. shares compounds with KCNK9 inh. FluxOR thallium flux. AID 492997. inhibition, % at 10 µM;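 active = thallium signal drop beyond 5 SD of the untreated control mean, on both duplicate plates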;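 note: plate controls were buffer only IC0 wells for no effect and SID17386958 at its maximal inhibitory level for full effect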
# KCNK3 inh conf: human KCNK3 channel inhibition, confirmation assay | AID 651638 | ratio percent of control, % at 10 µM | 2,400 tested, 99% active | CHO-KCNK3 thallium flux, FluxOR fluorescence; 0% buffer, 100% carvedilol maximal block | shares compounds with KCNK3 block;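 active = ratio percent of control, averaged over triplicates, above buffer control mean plus 5 SD, cut at about 64% in these data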;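 note: ratio is the fluorescence rise from min to max over baseline after thallium stimulus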
# KCNK3 noninduced: activity in cells without induced KCNK3 expression. shares compounds with KCNK3 block. non-induced KCNK3 parental cells, FluxOR thallium flux; hits give low values. thallium flux ratio (lower = more inhibition) at 10 µM. 2,400 tested, 40% active. AID 651747;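 active = thallium flux ratio, averaged over three wells, more than 5 SD below the buffer control mean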;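 note: host cells are CHO cells without KCNK3 induction; ratio is peak minus trough fluorescence over baseline then normalized to buffer controls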
# An asterisk follows results filed as active; i = inactive; · = no result given; + = active, no number. A selection: hits, their analogues and other compounds. The true share with any hit is near 4.1%.
SMILES,hERG rescue,KCNQ1 act,KCNK9 inh,KCNQ1 block,KCNK3 block,KCC2 mod,KCNQ1 block val,CHO KCNQ1 ctr,KCNQ2 spec,KCNQ1-KCNE1 inh,KCNK3 inh conf,KCNK3 noninduced,others
O=C(Nc1cccc(C(=O)Nc2cccc(Br)c2)c1)c1ccccc1,-6,i,i,13*,-12*,·,116*,0.5,111%*,151%*,118*,i,KCNQ1 APC inh=i
CCCNC(=S)N1CCN(c2nc(C)nc3sc4c(c23)CCCC4)CC1,-13,i,i,8*,-9.5*,-0.71,112*,0.41,135%*,170%*,134*,0.14*,KCNQ1 APC inh=i
Cc1nc(NS(=O)(=O)c2ccc(Cl)s2)c2c3c(sc2n1)CCCC3,-18,i,i,7*,i,-3.1,79*,0.47,i,66%*,·,·,KCNK9 inh conf=i;Kir21 sel=i;HEK293 Tl ctr=i
O=C(Nc1ccc(Br)cc1)Nc1ccccc1Cl,-8,i,-6.7*,7*,-8.7*,1.4,34*,0.52,i,i,86*,i,
CC(C)(C)NNC(=S)Nc1ccc(S(=O)(=O)N2CCOCC2)cc1,-9,i,i,i,i,1.7,·,·,·,·,·,·,
COCC(C)n1c(SCc2ccc(C(=O)OC)cc2)nc2ccccc2c1=O (stereo not drawn),-9,i,-16*,i,-12*,·,·,·,·,·,125*,0.14*,KCNK9 inh conf=62%*;Kir21 sel=i;HEK293 Tl ctr=38%*
O=C(CSc1nc2ccccc2nc1N1CCCCC1)Nc1ccc(F)cc1,-9,i,-6.9*,13*,-9.8*,·,108*,0.41,97%*,158%*,137*,0.12*,KCNQ1 APC inh=i
CC(=O)Nc1cccc(NC(=O)c2cccc(OCc3ccccc3)c2)c1,-9,i,i,i,i,·,·,·,·,·,·,·,
COc1ccc(NC(=O)Cn2c(=O)sc3ccccc32)cc1,-2,i,i,i,i,1.7,·,·,·,·,·,·,
Cc1ccc(S(=O)(=O)N2CCOCC2)cc1C(=O)N1CC(C)OC(C)C1 (stereo not drawn),-4,i,i,i,i,·,·,·,·,·,·,·,
CCOC(=O)c1sc2nc(CC(=O)OC)nc(N3CCN(c4ccccn4)CC3)c2c1C,-8,i,i,8*,i,-0.89,112*,0.41,110%*,140%*,·,·,KCNQ1 APC inh=i;KCNK9 inh conf=i;Kir21 sel=i;HEK293 Tl ctr=i
Cc1nc2ccc(S(=O)(=O)Nc3cccc(-c4nc5cccnc5s4)c3C)cc2s1,-21,i,i,12*,-9.6*,-3.5,145*,0.32*,105%*,+,114*,i,
COc1ccc(-c2csc(N(CC(C)C)C(=O)c3ccco3)n2)cc1,-4,i,i,7*,-9.9*,·,107*,0.4,80%*,139%*,162*,0.073*,KCNQ1 APC inh=+
CC(=O)c1c(C)[nH]c(C(=O)Nc2cccc(S(=O)(=O)N(C)c3ccccc3)c2)c1C,-17,i,-8.6*,16*,-11*,-1.3,128*,0.35*,143%*,184%*,133*,0.12*,KCNK9 inh conf=i;Kir21 sel=i;HEK293 Tl ctr=36%*
Cc1cccc(C)c1NC(=O)c1cccc2c1C(=O)N(C1CCCCC1)C2,-20,i,-19*,6*,-15*,·,74*,0.44,105%*,129%*,126*,0.15*,KCNK9 inh conf=52%*;Kir21 sel=i;HEK293 Tl ctr=36%*
CC(=O)Nc1ccc(Nc2cc(C(C)C)nc3c(-c4ccccc4)c(C)nn23)cc1,-13,i,i,7*,-12*,-0.7,118*,0.38*,77%*,134%*,123*,i,
CCC(C)COC(=O)C(C#N)c1nc2ccccc2nc1N1CCCCC1 (stereo not drawn),-23,i,-11*,8*,i,·,123*,0.43,102%*,116%*,117*,0.14*,KCNQ1 APC inh=i;KCNK9 inh conf=48%*;Kir21 sel=i;HEK293 Tl ctr=45%*
O=C(Cn1nc(C(=O)O)c2ccccc2c1=O)Nc1cccc(S(=O)(=O)N2CCOCC2)c1,·,·,·,·,i,·,·,·,·,·,·,·,
COc1ccc(OC)c(-c2nc(C)sc2CC(=O)O)c1,-1,i,i,i,i,0.95,·,·,·,·,·,·,
Cc1cccc(NC(=O)CSc2nc3ccccc3nc2N2CC(C)OC(C)C2)c1 (stereo not drawn),-9,i,i,8*,-11*,·,102*,0.42,122%*,132%*,114*,i,KCNQ1 APC inh=i
CCCCNC(=O)CS(=O)Cc1nc(-c2cccs2)oc1C (stereo not drawn),-5,i,i,i,i,·,·,·,·,·,·,·,
COc1cc(/C=C/C(=O)N2CCN(CC(O)COc3ccccc3)CC2)cc(OC)c1OC (stereo not drawn),-4,i,i,i,i,·,·,·,·,·,·,·,
CC(C)N(C(=O)Cn1cc(S(=O)(=O)CC(=O)Nc2ccccc2)c2ccccc21)C(C)C,-8,i,i,i,i,·,·,·,·,·,·,·,
Cc1ccc(Cl)cc1N1CCN(C(=S)NCCc2ccccc2)CC1,-14,i,i,12*,-11*,0.074,111*,0.4,117%*,108%*,128*,0.15*,KCNQ1 APC inh=i
CCS(=O)(=O)c1ncc(Cl)c(C(=O)Nc2ccc(S(=O)(=O)N3CCC(C)CC3)cc2)n1,-25,i,-7*,6*,-8.8*,·,0,0.43,i,70%*,124*,0.12*,

# Screens (PubChem BioAssay)
